From PMC9826503 (Chemmedchem, 2022)
Like-named read-outs stand apart in the source and are kept apart here.

Key:
[1] = test system: MCF-7 hormone responsive breast cancer cell line; test: Resazurin cytotoxicity assay, MCF-7; type: cell-based; conditions: for IC50: read-out: MCF-7 IC50 and SD
human genomic DNA (gDNA) = test: Agarose gel electrophoresis, ethidium bromide displacement from gDNA; type: binding
Summary of the method: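 Human genomic DNA (100 ng) was incubated with test compound at 50 or 200 μM for 4 hours at 37 °C, alongside a 2 % (v/v) DMSO control and a cisplatin (200 μM) control. Mixtures with loading dye were run on a 0.8 % (w/v) agarose gel containing ethidium bromide, 45 min at 90 V in 1× TAE (40 mM Tris-acetate, 1 mM EDTA). Bands were imaged, and EtBr staining intensity was compared across lanes.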

[2] = Time-dependent stability studies by UV-Vis spectrophotometry; type: physicochemical; conditions: 10^−5 M, 1 hour intervals for 24 hours
Summary of the method: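 Test compound was dissolved at 10−5 M in anhydrous DMSO at room temperature and filtered. UV-Vis spectra were then recorded hourly over 24 hours.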

[3] = target: T1, recombinant human topoisomerase I (Homo sapiens, UniProt P11387); test: Topoisomerase I inhibition; type: biochemical
T1 sequence (P11387 1-765): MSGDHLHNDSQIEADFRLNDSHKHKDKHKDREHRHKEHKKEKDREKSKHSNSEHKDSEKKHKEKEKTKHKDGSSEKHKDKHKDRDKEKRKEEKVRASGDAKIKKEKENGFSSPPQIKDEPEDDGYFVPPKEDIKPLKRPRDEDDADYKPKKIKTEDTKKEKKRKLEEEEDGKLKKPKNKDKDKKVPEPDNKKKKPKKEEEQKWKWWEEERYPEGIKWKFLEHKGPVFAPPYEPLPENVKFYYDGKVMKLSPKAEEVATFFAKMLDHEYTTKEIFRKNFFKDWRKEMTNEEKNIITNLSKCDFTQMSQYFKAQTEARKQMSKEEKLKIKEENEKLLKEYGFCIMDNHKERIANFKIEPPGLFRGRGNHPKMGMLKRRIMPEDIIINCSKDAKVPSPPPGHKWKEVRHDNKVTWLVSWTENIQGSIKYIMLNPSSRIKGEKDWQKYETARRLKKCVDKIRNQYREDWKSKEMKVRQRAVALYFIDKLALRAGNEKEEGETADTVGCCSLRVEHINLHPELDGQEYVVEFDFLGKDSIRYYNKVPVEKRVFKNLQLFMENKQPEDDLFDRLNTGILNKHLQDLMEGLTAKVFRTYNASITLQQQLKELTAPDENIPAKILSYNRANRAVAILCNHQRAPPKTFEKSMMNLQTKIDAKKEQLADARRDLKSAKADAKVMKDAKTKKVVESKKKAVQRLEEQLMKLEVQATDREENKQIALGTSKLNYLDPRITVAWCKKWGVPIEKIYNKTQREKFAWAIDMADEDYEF

calf thymus DNA = test: Methylene blue DNA competition assay; type: binding; conditions: 50 and 200 μM, 100 ng calf thymus DNA, 15 μg/mL methylene blue
Summary of the method: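 Each 100 μL reaction held methylene blue (15 μg/mL), calf thymus DNA (100 ng) and test compound (50 or 200 μM) in MilliQ water, with a 0.05 % (v/v) DMSO vehicle control. Mixtures were incubated 10 minutes at room temperature in the dark. An emission scan was then recorded under fixed excitation. Runs were done in triplicate.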

[4] = target: T2, bovine serum albumin (BSA) (Bos taurus, UniProt P02769); test: BSA fluorescence quenching titration, with and without site markers; type: binding
T2 sequence (P02769 25-607): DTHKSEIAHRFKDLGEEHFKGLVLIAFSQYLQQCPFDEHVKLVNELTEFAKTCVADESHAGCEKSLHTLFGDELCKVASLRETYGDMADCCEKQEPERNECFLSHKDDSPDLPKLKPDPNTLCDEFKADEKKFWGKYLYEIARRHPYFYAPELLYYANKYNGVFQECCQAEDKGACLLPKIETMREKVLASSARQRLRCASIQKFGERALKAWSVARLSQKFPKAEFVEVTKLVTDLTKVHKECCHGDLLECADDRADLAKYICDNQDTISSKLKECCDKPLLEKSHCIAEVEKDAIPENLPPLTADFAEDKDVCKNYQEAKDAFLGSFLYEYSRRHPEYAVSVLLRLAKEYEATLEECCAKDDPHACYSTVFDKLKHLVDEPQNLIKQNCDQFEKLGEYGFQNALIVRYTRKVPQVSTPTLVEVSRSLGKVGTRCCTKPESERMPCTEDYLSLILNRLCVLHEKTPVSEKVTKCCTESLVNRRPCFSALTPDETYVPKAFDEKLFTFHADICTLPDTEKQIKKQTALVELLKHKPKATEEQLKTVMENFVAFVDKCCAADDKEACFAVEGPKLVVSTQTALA
Summary of the method: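 Emission spectra of BSA recorded at 293 K during titration with increasing test compound. Excitation 280 nm, emission 300–500 nm, slits 5 nm. Intensities corrected for inner filter effect using absorbances at the excitation and emission maxima. KSV from Stern-Volmer fit; kq = KSV/τ0, τ0 10−8 s. Site-marker runs: warfarin (site I) or ibuprofen (site II) added equimolar to BSA (each 5 μM) before titration.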

[5] = test system: HeLa cervical cancer cell line; test: Resazurin cytotoxicity assay, HeLa; type: cell-based
[6] = test system: non-tumorigenic breast epithelial cell line MCF12A; test: Resazurin cytotoxicity assay, MCF-12A; type: cell-based; conditions: read-out: MCF-12A IC50 and SD
[7] = target: T2, bovine serum albumin (BSA); test: BSA UV-Vis absorption titration; type: binding; conditions: 280 nm
Summary of the method: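 BSA (~20 μM, PBS pH 7.2; concentration set from ε280 = 43824 M−1 cm−1) titrated with test compound (0–~380 μM; stocks in MeOH). Equal compound volumes added to the sample and reference cells; each mixture incubated 2 min. BSA absorbance at 280 nm fitted to a double-reciprocal plot of 1/(A0−A) vs 1/[compound]. kapp taken as the intercept/slope ratio.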

[8] = test system: HCC70 triple negative breast cancer cell line; test: Resazurin cytotoxicity assay, HCC70; type: cell-based; conditions: for IC50: read-out: HCC70 IC50 and SD
[9] = test system: cancer cell lines (HeLa, HCC70, MCF-7); test: Resazurin cytotoxicity assay, cancer cell lines as a group; type: cell-based; conditions: read-out: IC50 values against the cancer cells
Summary of the method: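 HeLa, HCC70 and MCF-7 cells seeded at 5000 cells/well and left to attach overnight (37 °C, 9 % CO2). Treated 96 h with test compound (15.63–500.00 μM), 2 % (v/v) DMSO vehicle, or paclitaxel control (0.16–500 nM). Resazurin then added for 2–4 h; fluorescence read at ex 560/em 590 nm. Done in triplicate; IC50 by non-linear regression.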

[10] = Ibuprofen site marker (site II)
[11] = No Site marker, KSV=kq τ0, τ0 10^−8 s
[12] = 96 hours, non-cancerous control
[13] = (IC50 value in MCF12-A)/(IC50 value in cancer cell line)

Molecule	IC50 ([1]; 96 hours)	Intensity of EtBr stained gDNA band (human genomic DNA (gDNA); higher concentration (200 μM))	Stability in anhydrous DMSO (UV-Vis spectral changes) [2]	Competition with methylene blue for DNA binding (intercalation) (calf thymus DNA)	K SV [4, 10]	k q [4, 10]	K SV ([4]; No Site marker)	k q [4, 11]	K SV ([4]; Warfarin site marker (site I))	k q ([4]; Warfarin site marker (site I))	IC50 [6, 12]	apparent association constant (kapp) [7]	further results
cis‐Cl, trans‐P‐[RuCl2(PPh3)2(btm)] [Compound 3]	8.87 ± 1.12 µM	considerable dose‐dependent reduction in intensity	blue‐shifted and decreasing MLCT band at 525 nm and an emerging MLCT band at 437 nm	no effect on the ability of methylene blue to bind to the DNA	9130 M⁻¹	9.13e+11 M⁻¹ s⁻¹	69500 M⁻¹	6.95e+12 M⁻¹ s⁻¹	1290 M⁻¹	1.29e+11 M⁻¹ s⁻¹	36.5 ± 1.08 µM	18900 M⁻¹	Inhibition of Topo I activity ([3]; 50 μM): complete inhibition of Topo I; IC50 ([5]; read-out: HeLa IC50 and SD, 96 hours): 6.29 ± 1.1 µM
trans‐P‐[RuCl(PPh3)2(pmt)]Cl [Compound 1]	5.2 µM	considerable dose‐dependent reduction in intensity	noticeable alterations in the electronic spectrum	competitively bind to the calf thymus DNA in a concentration‐dependent manner	1360 M⁻¹	1.36e+11 M⁻¹ s⁻¹	88400 M⁻¹	8.84e+12 M⁻¹ s⁻¹	2090 M⁻¹	2.09e+11 M⁻¹ s⁻¹	60.1 µM	90200 M⁻¹	Intensity of EtBr stained gDNA band (human genomic DNA (gDNA); lower concentration (50 μM), relative to DMSO control): decreases in the intensity of the EtBr stained gDNA; fold less cytotoxic towards HCC70 compared to MCF-7 ([8]; HCC70 versus MCF-7): more than 10 fold; IC50 ([8]; 96 hours): 75.5 µM; Inhibition of Topo I activity ([3]; 50 and 200 μM): inhibited Topo I activity
CC(=O)O[C@H]1C(=O)[C@@]2(C)[C@H]([C@H](OC(=O)c3ccccc3)[C@]3(O)C[C@H](OC(=O)[C@H](O)[C@@H](NC(=O)c4ccccc4)c4ccccc4)C(C)=C1C3(C)C)[C@]1(OC(C)=O)CO[C@@H]1C[C@@H]2O [Paclitaxel, paclitaxel, reference compound]	–	–	–	–	–	–	–	–	–	–	–	–	SI (selectivity index), MCF-7 [1, 13]: 6.73; IC50 ([1]; Homo sapiens, MCF7, 96 h): 0.0024 ± 0.00111 µM; SI (selectivity index), HCC70 [8, 13]: 4.12; IC50 ([8]; Homo sapiens, HCC70, 96 h): 0.00392 ± 0.00103 µM; IC50 [9]: 0.0024 to 0.00392 µM; SI (selectivity index), HeLa [5, 13]: 5.96; IC50 ([6]; Homo sapiens, MCF-12A, 96 h): 0.0162 ± 0.00108 µM
CC[C@@]1(O)C(=O)OCc2c1cc1n(c2=O)Cc2cc3ccccc3nc2-1 [camptothecin, reference compound]	–	–	–	–	–	–	–	–	–	–	–	–	Inhibition of Topo I activity ([3]; 200 μM): failed to inhibit the enzyme
